Values after ≈ are worked out from the molar mass of the structure shown.
Tests used:
Trichomonas vaginalis [1] = assay: Antitrichomonas activity against metronidazole-susceptible Trichomonas vaginalis assessed as decrease in cell viability after 48 hrs by trypan blue exclusion method; assay type: functional
Cryptococcus neoformans = assay: Antifungal activity against Cryptococcus neoformans after 48 hrs by broth microdilution method; assay type: functional
In short: (§1)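 Broth microdilution per NCCLS guidelines in MOPS-buffered RPMI 1640; starting inoculum 1-5 x 10^3 CFU/mL; plates incubated at 35 °C; MIC recorded after 48 h; fluconazole as reference; experiments repeated three times.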

Candida albicans [2] = assay: Antifungal activity against Candida albicans ATCC 10231 after 48 hrs by broth microdilution method; assay type: functional; conditions: ATCC 10231, 48 h; in short: as §1
Candida albicans [3] = assay: Antifungal activity against Candida albicans ATCC 14053 after 48 hrs by broth microdilution method; assay type: functional; conditions: ATCC 14053, 48 h; in short: as §1
[4] = Selectivity index, ratio of IC50 for human HeLa cells to MIC for metronidazole-resistant Trichomonas vaginalis CDC085 ATCC 50143; assay type: toxicity; conditions: read-out: Selectivity Index
[5] = Selectivity index, ratio of IC50 for human HeLa cells to MIC for metronidazole-susceptible Trichomonas vaginalis; assay type: toxicity; conditions: read-out: Selectivity Index
HeLa = assay: Cytotoxicity against human HeLa cells after 24 hrs by MTT assay; assay type: cell-based
Candida albicans [6] = assay: Antifungal activity against Candida albicans patient isolate after 48 hrs by broth microdilution method; assay type: functional; in short: as §1
Candida albicans [7] = assay: Antifungal activity against Candida albicans MTCC 183 after 48 hrs by broth microdilution method; assay type: functional; conditions: MTCC 183, 48 h; in short: as §1
Trichomonas vaginalis [8] = assay: Potency index, ratio of metronidazole MIC to test compound MIC for metronidazole-resistant Trichomonas vaginalis CDC085 ATCC 50143; assay type: functional
Candida parapsilosis = assay: Antifungal activity against Candida parapsilosis ATCC 22019 after 48 hrs by broth microdilution method; assay type: functional; conditions: Lodderomyces parapsilosis, ATCC 22019, 48 h; in short: as §1
Candida albicans [9] = assay: Antifungal activity against Candida albicans ATCC 66027 after 48 hrs by broth microdilution method; assay type: functional; conditions: ATCC 66027, 48 h; in short: as §1
Nakaseomyces glabratus = assay: Antifungal activity against Candida glabrata ATCC 2001 after 48 hrs by broth microdilution method; assay type: functional; conditions: ATCC 2001, 48 h; in short: as §1
Trichomonas vaginalis [10] = assay: Antitrichomonas activity against metronidazole-resistant Trichomonas vaginalis CDC085 ATCC 50143 assessed as decrease in cell viability after 48 hrs by trypan blue exclusion method; assay type: functional; conditions: CDC085 ATCC 50143, 48 h
Sporothrix schenckii = assay: Antifungal activity against Sporothrix schenckii after 48 hrs by broth microdilution method; assay type: functional; in short: as §1
[11] = system: Trichophyton mentagrophytes; assay: Antifungal activity against Trichophyton mentagrophytes after 48 hrs by broth microdilution method; assay type: functional; in short: as §1

| SMILES | MIC (Trichomonas vaginalis [1]) [µM] | MIC (Cryptococcus neoformans) [µM] | MIC (Candida albicans [2]) [µM] | MIC (Candida albicans [3]) [µM] | selectivity ratio [4] | selectivity ratio [5] | IC50 (HeLa) [mM] | MIC (Candida albicans [6]) [µM] | MIC (Candida albicans [7]) [µM] | Ratio (Trichomonas vaginalis [8]) | MIC (Candida parapsilosis) [µM] | MIC (Candida albicans [9]) [µM] | MIC (Nakaseomyces glabratus) [µM] | MIC (Trichomonas vaginalis [10]) [µM] | MIC (Sporothrix schenckii) [µM] | MIC [11] [µM] |
| --- | --- | --- | --- | --- | --- | --- | --- | --- | --- | --- | --- | --- | --- | --- | --- | --- |
| CC1CCCN(C(=S)SC(=S)N(C)C)C1 (stereo not drawn) | 47.7 (≈ 12.5 µg/mL) | 47.7 (≈ 12.5 µg/mL) | 95.4 (≈ 25 µg/mL) | 95.4 (≈ 25 µg/mL) | 30 | 60 | 2.9 | 23.9 (≈ 6.26 µg/mL) | 47.7 (≈ 12.5 µg/mL) | 1.5 - 3.8 | 23.9 (≈ 6.26 µg/mL) | 47.7 (≈ 12.5 µg/mL) | 95.4 (≈ 25 µg/mL) | 95.4 (≈ 25 µg/mL) | 23.9 (≈ 6.26 µg/mL) | 23.9 (≈ 6.26 µg/mL) |
| CN(C)C(=S)SC(=S)N1CCCCCC1 | 95.4 (≈ 25 µg/mL) | 47.7 (≈ 12.5 µg/mL) | 23.9 (≈ 6.26 µg/mL) | 11.9 (≈ 3.12 µg/mL) | > 26 | > 52 | > 5 | 23.9 (≈ 6.26 µg/mL) | 47.7 (≈ 12.5 µg/mL) | 1.5 - 3.8 | 23.9 (≈ 6.26 µg/mL) | 23.9 (≈ 6.26 µg/mL) | 11.9 (≈ 3.12 µg/mL) | 191 (≈ 50.1 µg/mL) | 23.9 (≈ 6.26 µg/mL) | 23.9 (≈ 6.26 µg/mL) |
| CCOC(=O)N1CCN(C(=S)SC(=S)N(C)C)CC1 | 77.9 (≈ 25 µg/mL) | 156 (≈ 50.1 µg/mL) | > 156 | 156 (≈ 50.1 µg/mL) | 3 | 6 | 0.53 | 156 (≈ 50.1 µg/mL) | 156 (≈ 50.1 µg/mL) | 1.3 - 9.5 | 156 (≈ 50.1 µg/mL) | 38.9 (≈ 12.5 µg/mL) | 156 (≈ 50.1 µg/mL) | 156 (≈ 50.1 µg/mL) | 77.9 (≈ 25 µg/mL) | 77.9 (≈ 25 µg/mL) |
| CN(C)C(=S)SC(=S)N1CCN(C(=O)NC2CCCCC2)CC1 | 133 (≈ 49.9 µg/mL) | > 133 | > 133 | > 133 | > 18 | > 37 | > 5 | > 133 | > 133 | 1.3 - 11.2 | 133 (≈ 49.9 µg/mL) | > 133 | > 133 | 267 (≈ 99.9 µg/mL) | 133 (≈ 49.9 µg/mL) | 133 (≈ 49.9 µg/mL) |
| CN(C)C(=S)SC(=S)N1CCOCC1 | 100 (≈ 25 µg/mL) | 200 (≈ 50.1 µg/mL) | 25 (≈ 6.26 µg/mL) | 50 (≈ 12.5 µg/mL) | 10 | 40 | 4 | 200 (≈ 50.1 µg/mL) | 50 (≈ 12.5 µg/mL) | – | 200 (≈ 50.1 µg/mL) | 100 (≈ 25 µg/mL) | 100 (≈ 25 µg/mL) | 400 (≈ 100 µg/mL) | 100 (≈ 25 µg/mL) | 100 (≈ 25 µg/mL) |
| CN(C)C(=S)SC(=S)N1CCN(C(=S)NCc2ccccc2)CC1 | 125 (≈ 50 µg/mL) | > 125 | > 125 | > 125 | > 20 | > 40 | > 5 | > 125 | > 125 | 1.3 - 11.2 | > 125 | > 125 | > 125 | 251 (≈ 99.9 µg/mL) | 125 (≈ 50 µg/mL) | 125 (≈ 50 µg/mL) |
| CCCCSC(=S)N1CCN(C(=S)SC(=S)N(C)C)CC1 | 262 (≈ 99.9 µg/mL) | 65.3 (≈ 24.9 µg/mL) | > 131 | 131 (≈ 49.9 µg/mL) | > 7 | > 19 | > 5 | 16.3 (≈ 6.23 µg/mL) | 131 (≈ 49.9 µg/mL) | – | 8.16 (≈ 3.11 µg/mL) | 32.7 (≈ 12.5 µg/mL) | 131 (≈ 49.9 µg/mL) | 654 (≈ 250 µg/mL) | 32.7 (≈ 12.5 µg/mL) | 32.7 (≈ 12.5 µg/mL) |
| CN(C)C(=S)SC(=S)N1CCN(C(=S)SCCCC#N)CC1 | 63.6 (≈ 25 µg/mL) | > 127 | > 127 | > 127 | > 39 | > 79 | > 5 | > 127 | > 127 | 1.3 - 11.2 | > 127 | > 127 | > 127 | 127 (≈ 50 µg/mL) | 127 (≈ 50 µg/mL) | 127 (≈ 50 µg/mL) |
| CN(C)C(=S)SC(=S)N1CCN(C(=S)SCc2ccccc2)CC1 | 60.1 (≈ 25 µg/mL) | 60.1 (≈ 25 µg/mL) | > 120 | 120 (≈ 50 µg/mL) | > 41 | > 83 | > 5 | 30 (≈ 12.5 µg/mL) | 120 (≈ 50 µg/mL) | 1.3 - 11.2 | 7.5 (≈ 3.12 µg/mL) | 30 (≈ 12.5 µg/mL) | 120 (≈ 50 µg/mL) | 120 (≈ 50 µg/mL) | 60.1 (≈ 25 µg/mL) | 60.1 (≈ 25 µg/mL) |
| CN(C)C(=S)SC(=S)N1CCN(C(=S)NCCc2ccccc2)CC1 | 60.5 (≈ 25 µg/mL) | > 121 | > 121 | > 121 | > 20 | > 83 | > 5 | > 121 | > 121 | 1.3 - 11.2 | > 121 | > 121 | > 121 | 242 (≈ 99.9 µg/mL) | > 121 | > 121 |

Source: ChEMBL document CHEMBL4138228, “Substituted carbamothioic amine-1-carbothioic thioanhydrides as novel trichomonicidal fungicides: Design, synthesis, and biology” (Eur J Med Chem, 2018)
